Laboratory results published in article PMC9398498 (Gastric Cancer, 2022).
Counter-ions that a name gives are not always drawn. Like-named read-outs stand apart in the source and are kept apart here. One block for each compound: values may come before it.

Tests used:
[1] = test system: S1P, SPK1 and ABCC1 protein expression; assay: Western blot of SPK1/S1P proteins; format: cell-based; conditions: after DMS blockage for 5 h
Procedure, shortened: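 Lysates of parental and resistant GIST-T1 cells were probed with rabbit polyclonal anti-S1P, anti-SPK1 and anti-β-actin antibodies, plus anti-ABCC1. Bands were visualised by enhanced chemiluminescence.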

GIST-T1 cells = assay: Cell cycle analysis, GIST-T1; format: cell-based; conditions: P < 0.01
[2] = test system: GIST-T1 and GIST-T1/IMR cells; assay: Plate colony formation experiment; format: cell-based; conditions: P < 0.01
[3] = test system: GIST-T1 and GIST-T1/IMR cells; assay: Transwell chamber invasion assay; format: cell-based; conditions: DMS pretreatment and then IM treatment, within 48 h
Procedure, shortened: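 Parental and resistant GIST-T1 cells in RPMI 1640 with 15% FBS (37 °C, 5% CO2) were tested in a transwell chamber. Invasion within 48 h was counted as transmembrane cells.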

SPK1 = SPK1 compared to SPK2; cited from earlier work
[4] = test system: GIST-T1 and GIST-T1/IMR cells; assay: Cell apoptosis analysis; format: cell-based
[5] = test system: GIST-T1 and GIST-T1/IMR cells; assay: Longitudinal migration through uncoated Matrigel; format: cell-based; conditions: both cell lines
Procedure, shortened: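 Parental and resistant GIST-T1 cells were grown in RPMI 1640 with 15% FBS at 37 °C, 5% CO2. Vertical migration was scored as the number of cells passing through uncoated Matrigel.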

GIST-T1/IMR cells = assay: Cell cycle analysis, GIST-T1/IMR; format: cell-based; conditions: DMS with IM vs only IM, P < 0.01
[6] = test system: GIST-T1 and GIST-T1/IMR cells; assay: Cell scratch assay; format: cell-based; conditions: DMS (10 µM, 5 h) pretreatment then IM (20 µM) vs only IM treatment, P < 0.01
[7] = Therapeutic drug monitoring; format: in vivo, human; conditions: 400 mg/qd; for concentration at 22 h: both, human, plasma, oral, Plasma concentration
Procedure, shortened: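 Patients on oral drug 400 mg once daily for over 1 month (steady state) took the dose at about 12:00. Peripheral venous blood was drawn about 10:00 next morning into anticoagulant tubes and centrifuged at 5000 rpm for 5 min. Plasma was stored at −20 °C, protein-precipitated, centrifuged and injected directly for 2D-LC-UV quantitation.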

GISTs = conditions: cited from earlier work
[8] = cited from earlier work

Compound: CCCCCCCCCCCCC/C=C/[C@@H](O)[C@H](CO)N(C)C [DMS, N,N-dimethylsphingosine]
protein levels of S1P, ABCC1 and SPK1 [1]: decreased | proportion of G0/G1 phase (GIST-T1 cells; GIST-T1, DMS with IM vs only IM): significantly lower | Colony formation ability ([2]; DMS pretreatment vs IM intervention's group): further reduced | number of transmembrane cells [3]: further reduced dramatically | inhibitory activity on sphingosine kinases (SPK1): high inhibitory activity on SPK1 compared to SPK2 | apoptosis rate ([4]; after DMS interference vs cells without DMS treatment): significantly higher | ability of longitudinal migration ([5]; DMS pretreatment with IM): further block | proportion of G0/G1 phase (GIST-T1/IMR cells): significantly lower | scratch healing rate [6]: significantly decreased

difference between the highest and lowest IM concentration ([7]; 29 patients): more than 12 fold | concentration at 22 h ([7]; OCT1 1022C > T (rs 2282143) CC, n=22): 1510 ± 842 ng/mL | concentration at 22 h ([7]; OCT1 1022C > T (rs 2282143) TC, n=7): 1750 ± 1090 ng/mL | concentration at 22 h ([7]; OCT1 1222 A > G (rs628031) AA, n=1): 300 ng/mL | concentration at 22 h ([7]; OCT1 1222 A > G (rs628031) AG, n=10): 1820 ± 1010 ng/mL | concentration at 22 h ([7]; OCT1 1222 A > G (rs628031) GG, n=18): 1500 ± 798 ng/mL | concentration at 22 h ([7]; OCT1 1386C > A (rs 622342) AA, n=24): 1580 ± 801 ng/mL | concentration at 22 h ([7]; OCT1 1386C > A (rs 622342) AC, n=5): 1490 ± 1380 ng/mL | concentration at 22 h ([7]; OCT1 1795G > A (rs6935207) AA, n=8): 961 ± 401 ng/mL | concentration at 22 h ([7]; OCT1 1795G > A (rs6935207) AG, n=13): 1860 ± 978 ng/mL | concentration at 22 h ([7]; OCT1 1795G > A (rs6935207) GG, n=8): 1700 ± 890 ng/mL
Compound: Cc1ccc(NC(=O)c2ccc(CN3CCN(C)CC3)cc2)cc1Nc1nccc(-c2cccnc2)n1 [IM, Imatinib mesylate]
proportion of G0/G1 phase (GIST-T1 cells; exposed to IM vs control): higher proportion | number of colony formation ([2]; IM intervention vs control): significantly less than the control group | GISTs patients developing secondary drug resistance (GISTs; after 1–3 years of IM treatment): ~85% | apoptosis rate ([4]; GIST-T1 cells treated with IM alone vs control, P < 0.01): higher than that of the control group | longitudinal migration capacity ([5]; 20 μM of IM for 48 h, P < 0.01): decreased significantly | pH at which IM tablets dissolve rapidly [8]: ≤ 5.5

Compound: CNC(=O)c1cc(Oc2ccc(NC(=O)Nc3ccc(Cl)c(C(F)(F)F)c3)c(F)c2)ccn1 [regorafenib]
median PFS (GISTs; use after sunitinib resistance): 4.8 months | objective response rate (GISTs; use after sunitinib resistance): 5.5%

Compound: CCn1c(=O)c(-c2cc(NC(=O)Nc3ccccc3)c(F)cc2Br)cc2cnc(NC)cc21 [ripretinib]
median PFS (GISTs; phase III trial): 6.3 months | objective response rate (GISTs; phase III trial): 9%

Compound: CCN(CC)CCNC(=O)c1c(C)[nH]c(/C=C2\C(=O)Nc3ccc(F)cc32)c1C [sunitinib]
median PFS (GISTs; use after IM resistance): 9.9 months | objective response rate (GISTs; use after IM resistance): 5.5%
